MC4R ag barr – agonists of human melanocortin 4 receptor (MC4R) beta-arrestin. 0.98% of 360,000 active. U2OS MC4R beta-arrestin complementation, luminescence; percent of melanotan II response, DMSO zero. activation, % at 8.9 µM;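 active = activation above a per-plate cutoff, the mean activation of sample wells on that plate plus 3 SD, cut at about 8% in these data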
Target sequence (P32245 whole entry, looked up): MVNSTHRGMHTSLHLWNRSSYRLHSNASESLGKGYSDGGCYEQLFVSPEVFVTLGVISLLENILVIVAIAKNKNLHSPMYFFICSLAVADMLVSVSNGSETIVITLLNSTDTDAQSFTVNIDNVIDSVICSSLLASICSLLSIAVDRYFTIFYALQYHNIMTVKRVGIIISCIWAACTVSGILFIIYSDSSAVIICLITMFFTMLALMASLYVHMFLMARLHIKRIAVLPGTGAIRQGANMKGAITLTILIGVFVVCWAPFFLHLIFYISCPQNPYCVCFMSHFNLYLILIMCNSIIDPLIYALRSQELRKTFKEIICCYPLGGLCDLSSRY
m5-HT2A agonist – activates the mouse 5-HT2A serotonin receptor. P35363. activation, % at 7.6 µM. CHO-K1 mHTR2A beta-arrestin complementation, luminescence; percent of 30 µM serotonin response. 0.66% of 360,000 active. AID 624169;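 active = activation above a run cutoff, the mean activation of all tested compounds plus 3 SD, cut at about 14% in these data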
TAAR1 ag – agonists of human TAAR1; 0.99% of 360,000 active; CHO RD-HGA16 TAAR1, Fluo-8 calcium fluorescence; vehicle wells 0%, saturating PEA agonist 100%; AID 624467; activation, % at 3 µM;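 active = activation above the mean activation of all test compounds in the run plus 3 SD, cut at about 38% in these data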
Target sequence (Q96RJ0 whole entry, looked up): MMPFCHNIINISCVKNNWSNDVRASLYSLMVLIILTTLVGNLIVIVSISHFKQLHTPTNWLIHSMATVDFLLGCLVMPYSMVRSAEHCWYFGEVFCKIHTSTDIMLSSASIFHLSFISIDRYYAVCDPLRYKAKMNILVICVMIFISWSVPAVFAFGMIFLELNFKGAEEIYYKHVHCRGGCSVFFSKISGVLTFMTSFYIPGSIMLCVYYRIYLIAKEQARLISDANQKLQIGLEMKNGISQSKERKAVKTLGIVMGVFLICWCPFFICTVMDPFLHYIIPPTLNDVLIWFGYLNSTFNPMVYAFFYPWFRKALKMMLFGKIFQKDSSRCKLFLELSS
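System: CHO RD-HGA16 cells carrying human TAAR1 plus Gα16; Incubation: 17-24 h seeding, 75 min 37 °C dye, 30 min RT; Measured by: Fluo-8 fluorescence, 5 s baseline then 140 s kinetic read; Control set: DMSO and PEA EC100; Replication: single well for each compound.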
MC4R antag cAMP – antagonists of human melanocortin 4 receptor (MC4R); P32245; MC4R-expressing cells, MTII-stimulated cAMP, LANCE TR-FRET; inhibition, % at 6.5 µM; 0.48% of 360,000 active; AID 540295;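 active = inhibition above its plate's cutoff, the mean of tested wells on that plate plus 3 SD, cut at about 29% in these data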
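material = U2OS cells stably expressing human melanocortin 4 receptor (MC4R) | also added = Melanotan II challenge | dosing = single nominal compound dose of 6.5 µM | detection = TR-FRET with Eu-cAMP and labeled anti-cAMP, 671 nm | replication = singlicate | timing = compound 30 min, challenge 1 h, detection 1 h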
TAAR1 antagonist – antagonists of human TAAR1. Q96RJ0. CHO RD-HGA16 TAAR1, Fluo-8 calcium fluorescence, antagonist. inhibition, % at 3 µM. 1.5% of 360,000 active. AID 624466;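 active = inhibition above a per-plate cutoff, the mean inhibition of test compounds on that plate plus 3 SD, cut at about 49% in these data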
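Material: CHO RD-HGA16 cells bearing hTAAR1; compound dosing: one-point dosing, 3 µM nominal final; schedule: dye loading 75 min at 37 °C, then 30 min room temperature; measured by: calcium fluorescence with Fluo-8; control set: vehicle and agonist controls; replication: n of 1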
B2AR ag – agonists of human beta-2 adrenergic receptor inducing internalization; P07550; Am2.2-beta2AR cells, FAP receptor internalization, flow cytometry; response, % (test concentration not listed); 0.43% of 340,000 active; AID 504454;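 active = response above a set limit, near 3 SD of response in nonfluorescent compounds, cut at about 42% in these data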
TAAR1 nonsel count – nonselective antagonism, TAAR1 counter-screen | AID 651780 | counterscreen cell line, calcium fluorescence, antagonist mode | inhibition, % at 3 µM | shares compounds with TAAR1 antagonist | 77% of 2,400 active; in the data active = inhibition above about 22%;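 note: CHO-Ga16 host cells stimulated with ATP at an EC80 level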
TAAR1 ant conf – human TAAR1 antagonism, confirmed; 40% of 2,400 active; shares compounds with TAAR1 antagonist; TAAR1-expressing cells, fluorescence antagonist read-out; inhibition, % at 3 µM; in the data active = inhibition above about 49%;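 note: CHO-Ga16 host cells challenged with agonist PEA near its EC80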
Ga16 nonsel ag – nonselective Ga16 agonism, counter-screen; AID 651953; Ga16-expressing cells, calcium fluorescence, agonist counterscreen; activation, % at 3 µM; shares compounds with TAAR1 antagonist; 18% of 2,400 active; in the data active = activation above about 12%
TAAR1 ag counter – activates human TAAR1 in antagonist counter-screen. hTAAR1 cell line, fluorescence activation, agonist mode. activation, % at 3 µM. shares compounds with TAAR1 antagonist. 2% of 2,400 active; in the data active = activation above about 37%;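 note: CHO cells stably expressing TAAR1 with calcium dye readout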
Each line names hits and unclear results; the compound was inactive in the other large screens (follow-up assays come after a bar, where shown). Most compounds without a hit are left out; they make up all but 4.3% or so of the library.

Cc1[nH]c2ccccc2c1CC(=O)Nc1ccc(Oc2cccnc2)cc1	none (no result: MC4R ag barr, m5-HT2A agonist, MC4R antag cAMP, B2AR ag)
COCc1ccccc1C1=CC(=O)C[C@H](c2ccc(OC)cc2)C1	none
COc1ccc2[nH]c(C(=O)N3CCN(Cc4ccccc4)CC3)cc2c1OC	none
Cc1ccc(NC(=O)Cn2nc(C(=O)O)c3ccccc3c2=O)cc1S(=O)(=O)N1CCCCCC1	TAAR1 antagonist 101.7 | TAAR1 nonsel count 35.8 | TAAR1 ant conf inactive | Ga16 nonsel ag inactive | TAAR1 ag counter inactive
CCc1cc(C(=O)NCC(c2ccco2)N2CCCCC2)sc1C (configuration not stated)	none
Cc1ccc(S(=O)(=O)N2CCCCC2)cc1NC(=O)Cn1ncc(Cl)c(Cl)c1=O	none
CCOC(=O)c1c(NC(=O)C2CC2)sc2c1CC(C)(C)OC2	none
COc1cc2nc(N3CCN(C(=O)c4ccco4)CC3)nc(N)c2cc1OC	none
CCOC(=O)c1ccc(S(=O)(=O)Nc2cc(S(=O)(=O)Nc3ccc(OC)cc3)ccc2O)cc1	none
O=C(COc1ccccc1Cl)Nc1nc(-c2ccncc2)cs1	TAAR1 antagonist 64 | TAAR1 nonsel count 43 | TAAR1 ant conf 58 | Ga16 nonsel ag 13 | TAAR1 ag counter inactive
Cc1cc(NC(=O)c2ccc3c(c2)OCCO3)ccc1NC(=O)c1cc2ccccc2o1	TAAR1 antagonist 85.2 | TAAR1 nonsel count 38.4 | TAAR1 ant conf 72.6 | Ga16 nonsel ag inactive | TAAR1 ag counter inactive
COC(=O)CCC(=O)NNC(=O)C1CC1(c1ccccc1)c1ccccc1 (configuration not stated)	none
COc1ccc(S(=O)(=O)NCC(=O)NCc2cc(=O)n(C)c(=O)n2C)cc1	none
COc1ccc2nc(C)cc(N/N=C/c3cccc(OC)c3O)c2c1	none
O=S1(=O)CC(O)C(O)CS1 (configuration not stated)	none (no result: MC4R ag barr, MC4R antag cAMP, B2AR ag)
N#C/C(=C\c1cc2ccccc2nc1N1CCOCC1)C(=O)Nc1ccc(N2CCOCC2)cc1	TAAR1 antagonist 58.7 | TAAR1 nonsel count 30.2 | TAAR1 ant conf inactive | Ga16 nonsel ag inactive | TAAR1 ag counter inactive
Cc1ccc(Nc2nc(NCc3cccs3)nc3ccsc23)c(C)c1	TAAR1 antagonist 76.2 (no result: B2AR ag) | TAAR1 nonsel count 57.3 | TAAR1 ant conf 65.5 | Ga16 nonsel ag 18.4 | TAAR1 ag counter inactive
CC(=O)Nc1ccc(S(=O)(=O)NCC2CCC(C(=O)N3CC(C)CC(C)C3)CC2)cc1 (configuration not stated)	none
O=C(NC1CCCCC1)C1c2ccccc2OCC(=O)N1Cc1ccco1 (configuration not stated)	none (no result: MC4R ag barr, MC4R antag cAMP, B2AR ag)
COc1ccccc1/C=C/C(=O)OCC(=O)Nc1c(C)nn(-c2ccccc2)c1C	TAAR1 antagonist 66.2 | TAAR1 nonsel count 21.5 | TAAR1 ant conf inactive | Ga16 nonsel ag inactive | TAAR1 ag counter inactive
O=C(CN1CCN(c2ccccn2)CC1)Nc1ccc([N+](=O)[O-])cc1C(=O)Nc1ccccc1F	TAAR1 antagonist 57.1 | TAAR1 nonsel count inactive | TAAR1 ant conf inactive | Ga16 nonsel ag 16.2 | TAAR1 ag counter inactive
CCN(C[C@H]1N[C@@](Cc2ccccc2)(C(=O)OC)[C@H]2C(=O)N(C)C(=O)[C@@H]12)S(=O)(=O)c1ccc(OC(F)(F)F)cc1	TAAR1 antagonist 63.8 | TAAR1 nonsel count 26.0 | TAAR1 ant conf inactive | Ga16 nonsel ag inactive | TAAR1 ag counter inactive
COc1cc(NC(=O)c2cc3ccccc3o2)ccc1NC(=O)c1ccco1	TAAR1 antagonist 64.2 | TAAR1 nonsel count 26.3 | TAAR1 ant conf 51.0 | Ga16 nonsel ag inactive | TAAR1 ag counter inactive
CCCCn1c(N)c(N(CC(C)C)C(=O)c2ccc(-c3ccc(Cl)cc3)o2)c(=O)[nH]c1=O	none
COc1cccc(C(=O)NCC(c2cccs2)N2CCOCC2)c1 (configuration not stated)	TAAR1 antagonist 99.9 | TAAR1 nonsel count inactive | TAAR1 ant conf inactive | Ga16 nonsel ag inactive | TAAR1 ag counter inactive
CCO[C@@H]1OC(C(=O)NCc2nc3ccccc3[nH]2)=C[C@H](c2csc3ccccc23)[C@H]1CCCO	TAAR1 antagonist 53 | TAAR1 nonsel count 30 | TAAR1 ant conf inactive | Ga16 nonsel ag inactive | TAAR1 ag counter inactive
CCC(=O)OCC(=O)N=c1sccn1Cc1ccc(C)cc1	none
CCCc1ccc(OCC(O)CN2CCN(c3ccccc3)CC2)cc1 (configuration not stated)	none
C[C@H](CO)N1C[C@H](C)[C@@H](CN(C)C(=O)c2ccncc2)OCc2cn(nn2)CCCC1=O	none (no result: MC4R ag barr, m5-HT2A agonist, MC4R antag cAMP, B2AR ag)
Cc1cc(NC(=O)c2cccnc2)ccc1NC(=O)c1cc2ccccc2o1	TAAR1 antagonist 56.7 | TAAR1 nonsel count 22.1 | TAAR1 ant conf inactive | Ga16 nonsel ag inactive | TAAR1 ag counter inactive
O=C(NC1(Cc2ccccc2)CCN(CCCc2ccccc2)C1=O)c1ccccc1 (configuration not stated)	TAAR1 antagonist 66.4 | TAAR1 nonsel count 26.4 | TAAR1 ant conf inactive | Ga16 nonsel ag inactive | TAAR1 ag counter inactive
COc1ccc(CNC(=O)COc2cc3c(c4oc(=O)cc(C)c24)CCC(C)(C)O3)cc1	TAAR1 antagonist 61.6 | TAAR1 nonsel count 29.2 | TAAR1 ant conf inactive | Ga16 nonsel ag inactive | TAAR1 ag counter inactive
O=C1CN(C(=O)c2ccccc2F)C(c2ccc(F)cc2)c2cc(Br)ccc2N1 (configuration not stated)	none
O=C(Cc1c[nH]c2ccccc12)Nc1ccc(Nc2cccnc2)cc1	none (no result: MC4R ag barr, m5-HT2A agonist, MC4R antag cAMP, B2AR ag)
CCSc1nnc(-c2cccc(S(=O)(=O)N(CC)CC)c2)n1Cc1ccccc1	TAAR1 antagonist 60 | TAAR1 nonsel count 31 | TAAR1 ant conf 52 | Ga16 nonsel ag inactive | TAAR1 ag counter inactive
Cc1nc(CCNC(=O)CC2C(=O)NCCN2CC(C)C)nc2c1CCC2 (configuration not stated)	none

Screens (PubChem)
